Experiment [1] concerns S91. Briefly: Growth inhibition of Cloudman S91 Melanoma cells at 10 uM drug concentration; values are per cent of control. The following applies: Mus musculus.
In experiment [2] the test system is S91. Briefly: Growth inhibition of Cloudman S91 Melanoma cells at 1 uM drug concentration; values are per cent of control. The following applies: Mus musculus.
Experiment [3] has as its system Mus musculus. Briefly: Harding Passey melanoma tumor and organ incorporation of radioactivity 48 hr after 2.2 microCi dose injected intramuscularly in mouse lung. It counts as functional. A digest of the protocol: (§1)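 Harding Passey melanoma tissue (strongly melanized) was minced, and the brei was implanted subcutaneously into the right flank of DBA/2 mice. Tumors reached about 6×7 mm by 2 weeks. The ³⁵S-labelled thiouracil was injected intramuscularly into the right thigh, and animals were killed 48 h later. Four samples were taken per tumor and one per organ. Tissue was solubilized at 37 °C for 16 h, bleached, and scintillation-counted. Results are radioactivity per mg wet weight.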

Experiment [4] deals with Mus musculus. Briefly: Harding Passey melanoma tumor and organ incorporation of radioactivity 48 hr after 2.2 microCi dose injected intramuscularly in mouse spleen. It counts as functional. The gist of the method:
as §1

For experiment [5], the system named is Mus musculus. In words: Harding Passey melanoma tumor and organ incorporation of radioactivity 48 hr after 2.2 microCi dose injected intramuscularly in mouse tumor. It counts as functional. A digest of the protocol:
as §1

Experiment [6] concerns Mus musculus. In words: Cloudman S 91 melanoma tumor and organ incorporation of radioactivity 48 hr after 2.2 microCi dose injected intramuscularly in mouse tumor. Type of experiment: functional. A digest of the protocol: (§2)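 Cloudman S 91 cells in culture (3×10^6) were implanted subcutaneously into the right flank of DBA/2 mice. After 2 weeks the tumors were about 6×7 mm. The ³⁵S-labelled thiouracil was given intramuscularly into the right thigh, and mice were killed 48 h later. Four samples were taken per tumor and one per organ. Tissue was solubilized at 37 °C for 16 h, bleached, and counted by liquid scintillation. Results are radioactivity per mg wet weight.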

For experiment [7], the system named is Mus musculus. In words: Harding Passey melanoma tumor and organ incorporation of radioactivity 48 hr after 2.2 microCi dose injected intramuscularly in mouse kidney. Type of experiment: functional. A digest of the protocol: as §1
Experiment [8] relates to Mus musculus. In words: Cloudman S 91 melanoma tumor and organ incorporation of radioactivity 48 hr after 2.2 microCi dose injected intramuscularly in mouse spleen. It counts as functional. A digest of the protocol: as §2
The test system of experiment [9] is Mus musculus. Briefly: Cloudman S 91 melanoma tumor and organ incorporation of radioactivity 48 h after 2.2 microCi dose injected intramuscularly in mouse eye. Type of experiment: functional. The gist of the method:
as §2

Experiment [10] has as its system Mus musculus. In words: Cloudman S 91 melanoma tumor and organ incorporation of radioactivity 48 hr after 2.2 microCi dose injected intramuscularly in mouse liver. It counts as functional. The gist of the method:
as §2

The test system of experiment [11] is Mus musculus. Briefly: Harding Passey melanoma tumor and organ incorporation of radioactivity 48 hr after 2.2 microCi dose injected intramuscularly in mouse liver. Type of experiment: functional. A digest of the protocol: as §1
Experiment [12] relates to Mus musculus. Briefly: Harding Passey melanoma tumor and organ incorporation of radioactivity 48 hr after 2.2 microCi dose injected intramuscularly in mouse eye. It counts as functional. A digest of the protocol:
as §1

Experiment [13] deals with Mus musculus. In words: Cloudman S 91 melanoma tumor and organ incorporation of radioactivity 48 hr after 2.2 microCi dose injected intramuscularly in mouse lung. It counts as functional. The gist of the method: as §2
The test system of experiment [14] is Mus musculus. Briefly: Cloudman S 91 melanoma tumor and organ incorporation of radioactivity 48 hr after 2.2 microCi dose injected intramuscularly in mouse kidney. Type of experiment: functional. A digest of the protocol:
as §2

The subject of experiment [15] is Mus musculus. In words: Harding Passey melanoma tumor and organ incorporation of radioactivity 48 hr after 1.4 microCi dose injected intramuscularly in mouse spleen. Type of experiment: functional. A digest of the protocol: as §1
The subject of experiment [16] is Mus musculus. In words: Cloudman S 91 melanoma tumor and organ incorporation of radioactivity 48 h after 1.4 microCi dose injected intramuscularly in mouse lung. Type of experiment: functional. The gist of the method: as §2
The test system of experiment [17] is Mus musculus. Briefly: Cloudman S 91 melanoma tumor and organ incorporation of radioactivity 48 hr after 1.4 microCi dose injected intramuscularly in mouse eye. It counts as functional. The gist of the method: as §2
Experiment [18] deals with Mus musculus. In words: Harding Passey melanoma tumor and organ incorporation of radioactivity 48 hr after 1.4 microCi dose injected intramuscularly in mouse kidney. It counts as functional. The gist of the method: as §1
In experiment [19] the test system is Mus musculus. In words: Harding Passey melanoma tumor and organ incorporation of radioactivity 48 hr after 1.4 microCi dose injected intramuscularly in mouse eye. It counts as functional. The gist of the method: as §1
In experiment [20] the test system is Mus musculus. Briefly: Cloudman S 91 melanoma tumor and organ incorporation of radioactivity 48 hr after 1.4 microCi dose injected intramuscularly in mouse tumor. Type of experiment: functional. The gist of the method: as §2
The subject of experiment [21] is Mus musculus. In words: Cloudman S 91 melanoma tumor and organ incorporation of radioactivity 48 hr after 1.4 microCi dose injected intramuscularly in mouse liver. Type of experiment: functional. A digest of the protocol:
as §2

Experiment [22] relates to Mus musculus. In words: Harding Passey melanoma tumor and organ incorporation of radioactivity 48 hr after 1.4 microCi dose injected intramuscularly in mouse tumor. Type of experiment: functional. A digest of the protocol:
as §1

Experiment [23] concerns Mus musculus. Briefly: Harding Passey melanoma tumor and organ incorporation of radioactivity 48 hr after 1.4 microCi dose injected intramuscularly in mouse lung. Type of experiment: functional. The gist of the method: as §1
Experiment [24] relates to Mus musculus. In words: Cloudman S 91 melanoma tumor and organ incorporation of radioactivity 48 hr after 1.4 microCi dose injected intramuscularly in mouse kidney. It counts as functional. A digest of the protocol: as §2
Experiment [25] relates to Mus musculus. In words: Harding Passey melanoma tumor and organ incorporation of radioactivity 48 hr after 1.4 microCi dose injected intramuscularly in mouse liver. Type of experiment: functional. A digest of the protocol:
as §1

In experiment [26] the test system is Mus musculus. Briefly: Cloudman S 91 melanoma tumor and organ incorporation of radioactivity 48 hr after 1.4 microCi dose injected intramuscularly in mouse spleen. It counts as functional. The gist of the method: as §2
In experiment [27] the test system is Mus musculus. Briefly: Harding Passey melanoma tumor and organ incorporation of radioactivity 48 hr after 5.1 microCi dose injected intramuscularly in mouse liver. It counts as functional. A digest of the protocol:
as §1

For experiment [28], the system named is Mus musculus. Briefly: Harding Passey melanoma tumor and organ incorporation of radioactivity 48 hr after 5.1 microCi dose injected intramuscularly in mouse lung. It counts as functional. The gist of the method:
as §1

In experiment [29] the test system is Mus musculus. Briefly: Harding Passey melanoma tumor and organ incorporation of radioactivity 48 hr after 5.1 microCi dose injected intramuscularly in mouse kidney. Type of experiment: functional. A digest of the protocol:
as §1

Experiment [30] has as its system Mus musculus. Briefly: Harding Passey melanoma tumor and organ incorporation of radioactivity 48 hr after 5.1 microCi dose injected intramuscularly in mouse eye. It counts as functional. A digest of the protocol:
as §1

The test system of experiment [31] is Mus musculus. Briefly: Harding Passey melanoma tumor and organ incorporation of radioactivity 48 hr after 5.1 microCi dose injected intramuscularly in mouse tumor. It counts as functional. The gist of the method: as §1
Experiment [32] deals with Mus musculus. Briefly: Harding Passey melanoma tumor and organ incorporation of radioactivity 48 hr after 5.1 microCi dose injected intramuscularly in mouse spleen. Type of experiment: functional. A digest of the protocol: as §1

Our source for the level, % of control and Activity values is ChEMBL document CHEMBL1122148, “Affinity therapeutics. 1. Selective incorporation of 2-thiouracil derivatives in murine melanomas. Cytostatic activity of 2-thiouracil arotinoids, 2-thiouracil retinoids, arotinoids, and retinoids” (1982).

`CCOC(=O)c1ccc(/C=C(\C)c2ccc3c(c2)C(C)(C)CCC3(C)C)cc1` [AROTINOID]: the level, % of control at 10 µM with S91 [1] came out at 98%. The compound also returned a level, % of control at 1 µM with S91 [2] of 134%.
On to `OCCCCc1cnc(S)nc1O`, for which the Activity with Mus musculus [3] is given as 4 c.p.m. min-1 mg-1; in the experiment with Mus musculus [4], 1.5 c.p.m. min-1 mg-1; in the experiment with Mus musculus [5] it was 24.8 c.p.m. min-1 mg-1; in the experiment on Mus musculus [6], 7.6 c.p.m. min-1 mg-1; in the experiment with Mus musculus [7], 26.1 c.p.m. min-1 mg-1; in the experiment on Mus musculus [8], 1.5 c.p.m. min-1 mg-1. Besides, the Activity with Mus musculus [9] is 2.7 c.p.m. min-1 mg-1; in the experiment on Mus musculus [10], 6.1 c.p.m. min-1 mg-1; in the experiment on Mus musculus [11], 8.8 c.p.m. min-1 mg-1; with Mus musculus [12], 2.6 c.p.m. min-1 mg-1; in the experiment with Mus musculus [13], 3 c.p.m. min-1 mg-1; in the experiment with Mus musculus [14], 8 c.p.m. min-1 mg-1. Besides, in the experiment on S91 [1], the level, % of control at 10 µM is 82%. Also, the level, % of control at 1 µM in the experiment on S91 [2] amounted to 81%.
In the experiment with S91 [1], `O=Cc1ccc(C(=O)OCCCCc2cnc(S)nc2O)cc1` returned a level, % of control at 10 µM of 98%. The same compound had a level, % of control at 1 µM in the experiment with S91 [2] of 118%.
Taken in the same sequence, the figures for `C/C(=C\c1ccc(C(=O)O)cc1)c1ccc2c(c1)C(C)(C)CCC2(C)C` were 98% and 122%.
Taken in the same sequence, the figures for `Oc1nc(S)ncc1CCCCBr` were 100% and 109%.
For the compound `O=Cc1ccc(C(=O)OCCc2cnc(S)nc2O)cc1`, in the experiment on S91 [1], the level, % of control at 10 µM worked out at 83%. Further, in the experiment on S91 [2], the level, % of control at 1 µM amounted to 82%.
`CC1=C(/C=C/C(C)=C/C=C/C(C)=C/C(=O)OCCCCc2cnc(S)nc2O)C(C)(C)CCC1`: in the experiment on S91 [2], the level, % of control at 1 µM stood at 73%.
Compound `CC(O)Cc1cnc(S)nc1O` (configuration not stated) displayed a level, % of control at 10 µM with S91 [1] of 106%. The same compound came in with a level, % of control at 1 µM in the experiment on S91 [2] of 134%.
Turning to `CC1=C(/C=C/C(C)=C/C=C/C(C)=C/C(=O)O)C(C)(C)CCC1` [TRETINOIN], in the experiment on S91 [2], the level, % of control at 1 µM turned out to be 11%.
In turn, `N#CSCCCCc1cnc(S)nc1O` registered a level, % of control at 10 µM in the experiment with S91 [1] of 100%. The compound further yielded a level, % of control at 1 µM in the experiment with S91 [2] of 93%.
`CC(=O)OCCCCc1cnc(S)nc1O`: the level, % of control at 10 µM in the experiment with S91 [1] amounted to 94%. Also, the level, % of control at 1 µM in the experiment on S91 [2] is 90%.
Turning to `C/C(=C\c1ccc(C(=O)OCCCCc2cnc(S)nc2O)cc1)c1ccc2c(c1)CCCC2`, the Activity with Mus musculus [15] came out at 1.2 c.p.m. min-1 mg-1; in the experiment with Mus musculus [16], 3.2 c.p.m. min-1 mg-1; with Mus musculus [17], 1.8 c.p.m. min-1 mg-1; in the experiment on Mus musculus [18], 6.6 c.p.m. min-1 mg-1; in the experiment with Mus musculus [19] it was 1.9 c.p.m. min-1 mg-1; in the experiment with Mus musculus [20] it was 4.4 c.p.m. min-1 mg-1. In addition, the Activity with Mus musculus [21] is 6.1 c.p.m. min-1 mg-1; in the experiment on Mus musculus [22], 10.6 c.p.m. min-1 mg-1; with Mus musculus [23], 3.7 c.p.m. min-1 mg-1; with Mus musculus [24], 4.5 c.p.m. min-1 mg-1; in the experiment on Mus musculus [25], 9.9 c.p.m. min-1 mg-1; in the experiment on Mus musculus [26], 1.7 c.p.m. min-1 mg-1. In the experiment with S91 [1], this compound registered a level, % of control at 10 µM of 103%. In the experiment on S91 [2], the level, % of control at 1 µM was determined as 78%.
As to `C/C(=C\c1ccc(C(=O)OCCCCc2cnc(S)nc2O)cc1)c1ccc2c(c1)C(C)(C)CCC2(C)C`, the level, % of control at 10 µM in the experiment on S91 [1] came to 84%. This compound also had a level, % of control at 1 µM in the experiment on S91 [2] of 146%.
On the same counts, the results for `O=C1CCCC/C1=C/CCCc1cnc(S)nc1O` are 89% and 87%.
On the same counts, the results for `C/C=C/C=C/C(=O)OCCCCc1cnc(S)nc1O` are 94% and 139%.
As to `O=c1cc[nH]c(=S)[nH]1` [THIOURACIL], the Activity in the experiment on Mus musculus [27] was determined as 20.5 c.p.m. min-1 mg-1; in the experiment on Mus musculus [28], 4.7 c.p.m. min-1 mg-1; in the experiment with Mus musculus [29] it was 22.3 c.p.m. min-1 mg-1; in the experiment on Mus musculus [30], 23.1 c.p.m. min-1 mg-1; with Mus musculus [31], 153.3 c.p.m. min-1 mg-1; in the experiment with Mus musculus [32], 2.7 c.p.m. min-1 mg-1. Further, the level, % of control at 10 µM in the experiment on S91 [1] amounted to 97%. Besides, in the experiment with S91 [2], the level, % of control at 1 µM is 97%.
The compound `CCOC(=O)c1ccc(/C=C(\C)c2ccc3c(c2)CCCC3)cc1` yielded a level, % of control at 10 µM in the experiment with S91 [1] of 97%. The same compound returned a level, % of control at 1 µM in the experiment on S91 [2] of 81%.
